{"source": "ChEMBL document CHEMBL1145555", "about": "“Combination of virtual screening and high throughput gene profiling for identification of novel liver X receptor modulators” (2008)", "key": {"THP-1 [1]": {"test_system": "THP-1", "assay": "Induction of NR1H2 gene expression in human THP1 cells at 10 uM by array plate mRNA assay", "type": "functional", "in_short": "(§1)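 Multiplex quantitative nuclease protection assay (ArrayPlate mRNA) of LXR-regulated genes, run at the same time as housekeeping genes. Compounds were tested at 10 µM alongside a negative control compound. CV% generally below 20%.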"}, "THP-1 [2]": {"test_system": "THP-1", "assay": "Induction of ABCA1 gene expression in human THP1 cells at 10 uM by array plate mRNA assay", "type": "functional", "in_short": "as §1"}, "THP-1 [3]": {"test_system": "THP-1", "assay": "Induction of IL6 gene expression in human THP1 cells at 10 uM by array plate mRNA assay", "type": "functional", "in_short": "as §1"}, "THP-1 [4]": {"test_system": "THP-1", "assay": "Induction of HDS11B1 gene expression in human THP1 cells at 10 uM using Array plate mRNA assay", "type": "functional", "in_short": "as §1"}, "THP-1 [5]": {"test_system": "THP-1", "assay": "Induction of B2M gene expression in human THP1 cells at 10 uM by array plate mRNA assay", "type": "functional", "in_short": "as §1"}, "THP-1 [6]": {"test_system": "THP-1", "assay": "Induction of LXRalpha gene expression in human THP1 cells at 10 uM by array plate mRNA assay", "type": "functional", "in_short": "as §1"}, "THP-1 [7]": {"test_system": "THP-1", "assay": "Induction of SREBP1c gene expression in human THP1 cells at 10 uM by array plate mRNA assay", "type": "functional", "in_short": "as §1"}, "THP-1 [8]": {"test_system": "THP-1", "assay": "Induction of ACTB gene expression in human THP1 cells at 10 uM by array plate mRNA assay", "type": "functional", "in_short": "as §1"}, "THP-1 [9]": {"test_system": "THP-1", "assay": "Induction of Cox2 gene expression in human THP1 cells at 10 uM by array plate mRNA assay", "type": "functional", "in_short": "as §1"}, "THP-1 [10]": {"test_system": "THP-1", "assay": "Induction of ABCG1 gene expression in human THP1 cells at 10 uM by array plate mRNA assay", "type": "functional", "in_short": "as §1"}, "THP-1 [11]": {"test_system": "THP-1", "assay": "Induction of FASN gene expression in human THP1 cells at 10 uM by array plate mRNA assay", "type": "functional", "in_short": "as §1"}, "THP-1 [12]": {"test_system": "THP-1", "assay": "Induction of TBP gene expression in human THP1 cells at 10 uM using by array plate mRNA assay", "type": "functional", "in_short": "as §1"}, "THP-1 [13]": {"test_system": "THP-1", "assay": "Induction of SCD1 gene expression in human THP1 cells at 10 uM by array plate mRNA assay", "type": "functional", "in_short": "as §1"}, "THP-1 [14]": {"test_system": "THP-1", "assay": "Induction of APOE gene expression in human THP1 cells at 10 uM by array plate mRNA assay", "type": "functional", "in_short": "as §1"}, "[15]": {"target": "T1, Oxysterols receptor LXR-alpha (Homo sapiens) (UniProt Q13133)", "T1 sequence (whole entry)": "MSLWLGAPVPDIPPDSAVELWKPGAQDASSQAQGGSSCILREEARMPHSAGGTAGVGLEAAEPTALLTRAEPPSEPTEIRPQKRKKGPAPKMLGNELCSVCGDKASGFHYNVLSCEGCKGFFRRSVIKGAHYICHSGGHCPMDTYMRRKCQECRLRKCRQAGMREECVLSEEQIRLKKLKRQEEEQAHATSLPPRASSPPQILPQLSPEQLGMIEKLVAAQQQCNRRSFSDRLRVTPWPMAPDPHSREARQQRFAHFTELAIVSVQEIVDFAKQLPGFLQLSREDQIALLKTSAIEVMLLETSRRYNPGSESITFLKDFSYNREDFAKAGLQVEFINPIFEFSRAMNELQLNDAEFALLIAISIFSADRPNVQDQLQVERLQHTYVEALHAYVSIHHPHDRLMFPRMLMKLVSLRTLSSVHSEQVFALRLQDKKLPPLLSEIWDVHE", "assay": "Agonist activity at human LXRalpha by SRC1 cofactor recruitment assay", "type": "functional", "in_short": "(§2)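 HTRF coactivator recruitment: His-tagged human LBD (LXRα 2 nM or LXRβ 1 nM) incubated with compound, 20 nM biotin-SRC1 peptide, 5 nM streptavidin-allophycocyanin and Eu-anti-His antibody (1 nM for α, 0.5 nM for β). Incubated 1 h at room temperature with shaking. EC50 taken from the 665/615 nm time-resolved fluorescence ratio.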"}, "[16]": {"target": "T2, Oxysterols receptor LXR-beta (Homo sapiens) (UniProt P55055)", "T2 sequence (whole entry)": "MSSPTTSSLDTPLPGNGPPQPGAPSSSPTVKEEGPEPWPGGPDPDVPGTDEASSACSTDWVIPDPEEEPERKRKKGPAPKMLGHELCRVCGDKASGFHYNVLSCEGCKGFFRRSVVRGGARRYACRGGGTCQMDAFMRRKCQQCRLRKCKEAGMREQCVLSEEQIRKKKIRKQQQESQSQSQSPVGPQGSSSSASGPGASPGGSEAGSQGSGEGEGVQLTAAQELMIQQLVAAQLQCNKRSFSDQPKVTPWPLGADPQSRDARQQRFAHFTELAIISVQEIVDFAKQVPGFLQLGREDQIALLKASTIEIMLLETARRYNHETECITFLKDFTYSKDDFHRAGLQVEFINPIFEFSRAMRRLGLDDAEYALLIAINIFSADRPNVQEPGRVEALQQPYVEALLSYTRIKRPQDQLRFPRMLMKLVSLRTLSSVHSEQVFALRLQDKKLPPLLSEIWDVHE", "assay": "Agonist activity at human LXRbeta by SRC1 cofactor recruitment assay", "type": "functional", "in_short": "as §2"}, "THP-1 [17]": {"test_system": "THP-1", "assay": "Induction of cholesterol efflux in human THP1 cells", "type": "functional, cell-based", "in_short": "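THP-1 cells differentiated to macrophages with 200 nM PMA for 30 h. Labelled 18 h with 0.6 µCi [1,2-3H]cholesterol plus 16 µg/mL acLDL and PMA. Treated with compound 6 h in serum-free medium with 2 mg/mL BSA, then 18 h more with 5 µg/mL apoA-I plus compound. Supernatant radioactivity expressed as fold over vehicle. Mean of triplicates, single experiment.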"}, "HepG2": {"test_system": "HepG2", "assay": "Induction of lipogenesis in human HepG2 cells after 24 hrs", "type": "functional, cell-based", "in_short": "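HepG2 cells pretreated with compound or vehicle for 24 h, then given 1 µCi [14C]glycerol for a further 48 h. Cellular triglycerides extracted, resolved by TLC and quantified by phosphorimaging. Reported as fold induction over vehicle. Mean of triplicates, single experiment.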"}}, "note": "The source made the active and inactive calls. No cut-off for these calls is given here."}
{"smiles": "C[C@H](CC[C@@H]1OC1(C)C)[C@H]1CC[C@H]2[C@@H]3CC=C4C[C@@H](O)CC[C@]4(C)[C@H]3CC[C@]12C", "note": "[24(S),25-EPOXYCHOLESTEROL]", "values": [{"measurement": "Activity", "setting": "THP-1 [1]", "value": 1.09}, {"measurement": "Activity", "setting": "THP-1 [2]", "value": 5.59}, {"measurement": "Activity", "setting": "THP-1 [3]", "value": 0.82}, {"measurement": "Activity", "setting": "THP-1 [4]", "value": 0.79}, {"measurement": "Activity", "setting": "THP-1 [5]", "value": 1.25}, {"measurement": "Activity", "setting": "THP-1 [6]", "value": 3.41}, {"measurement": "Activity", "setting": "THP-1 [7]", "value": 2.05}, {"measurement": "Activity", "setting": "THP-1 [8]", "value": 0.9}, {"measurement": "Activity", "setting": "THP-1 [9]", "value": 1.35}, {"measurement": "Activity", "setting": "THP-1 [10]", "value": 9.91}, {"measurement": "Activity", "setting": "THP-1 [11]", "value": 0.89}, {"measurement": "Activity", "setting": "THP-1 [12]", "value": 0.99}, {"measurement": "Activity", "setting": "THP-1 [13]", "value": 1.17}, {"measurement": "Activity", "setting": "THP-1 [14]", "value": 2.61}]}
{"smiles": "O=S(=O)(c1ccccc1)N(CC(F)(F)F)c1ccc(C(O)(C(F)(F)F)C(F)(F)F)cc1", "note": "[T091317]", "values": [{"measurement": "Activity", "setting": "THP-1 [1]", "value": 1.17}, {"measurement": "Activity", "setting": "THP-1 [2]", "value": 5.9}, {"measurement": "Activity", "setting": "THP-1 [3]", "value": 1.78}, {"measurement": "Activity", "setting": "THP-1 [4]", "value": 1.26}, {"measurement": "Activity", "setting": "THP-1 [5]", "value": 1.17}, {"measurement": "Activity", "setting": "THP-1 [6]", "value": 4.56}, {"measurement": "Activity", "setting": "THP-1 [7]", "value": 4.09}, {"measurement": "Activity", "setting": "THP-1 [8]", "value": 0.93}, {"measurement": "Activity", "setting": "THP-1 [9]", "value": 0.93}, {"measurement": "Activity", "setting": "THP-1 [10]", "value": 15.05}, {"measurement": "Activity", "setting": "THP-1 [11]", "value": 2.59}, {"measurement": "Activity", "setting": "THP-1 [12]", "value": 1.05}, {"measurement": "Activity", "setting": "THP-1 [13]", "value": 8.16}, {"measurement": "Activity", "setting": "THP-1 [14]", "value": 4.2}]}
{"smiles": "O=C(O)Cc1cccc(OCCCN(Cc2cccc(C(F)(F)F)c2Cl)CC(c2ccccc2)c2ccccc2)c1", "values": [{"measurement": "Activity", "setting": "THP-1 [1]", "value": 1.22}, {"measurement": "Activity", "setting": "THP-1 [2]", "value": 10.04}, {"measurement": "Activity", "setting": "THP-1 [3]", "value": 1.02}, {"measurement": "Activity", "setting": "THP-1 [4]", "value": 0.8}, {"measurement": "Activity", "setting": "THP-1 [5]", "value": 1.18}, {"measurement": "Activity", "setting": "THP-1 [6]", "value": 4.7}, {"measurement": "Activity", "setting": "THP-1 [7]", "value": 5.28}, {"measurement": "Activity", "setting": "THP-1 [8]", "value": 0.89}, {"measurement": "Activity", "setting": "THP-1 [9]", "value": 1.2}, {"measurement": "Activity", "setting": "THP-1 [10]", "value": 24.92}, {"measurement": "Activity", "setting": "THP-1 [11]", "value": 3.77}, {"measurement": "Activity", "setting": "THP-1 [12]", "value": 1.25}, {"measurement": "Activity", "setting": "THP-1 [13]", "value": 12.82}, {"measurement": "Activity", "setting": "THP-1 [14]", "value": 4.13}]}
{"smiles": "C[C@@H]1C2Cc3ccc(O)cc3[C@]1(C)CCCN2CCc1ccccc1", "values": [{"measurement": "Activity", "setting": "[15]", "value": "Active"}, {"measurement": "Activity", "setting": "THP-1 [1]", "value": 1.16}, {"measurement": "Activity", "setting": "THP-1 [2]", "value": 4.53}, {"measurement": "Activity", "setting": "THP-1 [3]", "value": 0.91}, {"measurement": "Activity", "setting": "[16]", "value": "Active"}, {"measurement": "Activity", "setting": "THP-1 [4]", "value": 1.43}, {"measurement": "Activity", "setting": "THP-1 [5]", "value": 1.05}, {"measurement": "Activity", "setting": "THP-1 [6]", "value": 3.93}, {"measurement": "Activity", "setting": "THP-1 [7]", "value": 4.05}, {"measurement": "Activity", "setting": "THP-1 [8]", "value": 0.93}, {"measurement": "Activity", "setting": "THP-1 [17]", "value": "Active"}, {"measurement": "Activity", "setting": "THP-1 [9]", "value": 1.2}, {"measurement": "Activity", "setting": "THP-1 [10]", "value": 13.56}, {"measurement": "Activity", "setting": "THP-1 [11]", "value": 1.75}, {"measurement": "Activity", "setting": "THP-1 [12]", "value": 1.19}, {"measurement": "Activity", "setting": "THP-1 [13]", "value": 4.76}, {"measurement": "Activity", "setting": "HepG2", "value": "Active"}, {"measurement": "Activity", "setting": "THP-1 [14]", "value": 3.34}]}
